# AHR activator: AHR activators, primary screen, cell-based, luminescence, luciferase reporter, human | Aryl hydrocarbon receptor (Homo sapiens), P35869 | AHR-responsive luciferase reporter cells | activation, % at 5 µM | 2.5% of 320,000 active | AID 2796, 2010; in the data active = activation above about 47%;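 note: 0% = vehicle wells and 100% = reference agonist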
# ABCB6 inh MLPCN: ABCB6 transporter inhibitors, primary screen, K562-ABCB6 cells, flow cytometry, MLPCN library; fluorescence ratio to DMSO, % at 10 µM; AID 602162, 2011; K562-ABCB6 porphyrin accumulation, 1 h; active compounds read low; 0.19% of 360,000 active; ATP-binding cassette sub-family B member 6 (Homo sapiens), Q9NP58;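 active = fluorescence ratio to DMSO below 75%, the collection mean minus 3 SD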;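 note: signal is porphyrin accumulated inside mitochondria; 100% equals median channel fluorescence of DMSO control wells; lower ratio means ABCB6 inhibition with less porphyrin fluorescence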
# GAA850 FXN act: FXN promoter activators, primary screen, cell-based, luciferase luminescence, HEK293 lucGAA850; activation, % at 6 µM; 0.56% of 360,000 active; HEK293 lucGAA850 FXN promoter luciferase reporter, 24 h; percent of 10 µM SAHA response;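 active = activation above the average of all compounds screened plus 3 SD, cutoff fixed separately per campaign, cut at about 7.5% in these data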;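 note: 0% = DMSO wells and 100% = 10 µM SAHA wells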
# STAT3 activator: IL-6 driven STAT3 reporter potentiators, primary screen, U3A cells, luciferase, luminescence, MLSCN library. IL-6 STAT3-luciferase reporter; 100% = signal with IL-6 EC80 alone. activation (% of control), % at 5.6 µM. 0.91% of 190,000 active;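 active = activation above the screen-wide mean of compound activation plus 3 SD, cut at about 130% in these data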;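 note: 0% = background luminescence of wells with medium and substrate only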
#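 System – human U3A cells carrying STAT3-luciferase construct · Probe or stimulus – Interleukin-6, 33 ng/mL · Schedule – compound 1 h, then IL-6 6 h at 37 °C · Signal – luminescence from STAT3-driven luciferase reporter · Evaluation – percent of IL-6-only median luminescence · Benchmarks – IL-6-only high control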
# AHR act cf: AHR activators, confirmation, cell-based, luminescence, luciferase reporter, human. shares compounds with AHR activator. human cells, AHR-responsive luciferase reporter. activation, % at 9 µM. 87% of 2,300 active. AID 2845, 2010; in the data active = activation above about 49%;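 note: HepG2 hepatoma cells carrying a DRE-driven firefly luciferase reporter; 0% = vehicle wells and 100% = reference agonist wells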
# PXR counter: human PXR activators, counter-screen for AHR activator project, cell-based, luciferase luminescence | shares compounds with AHR activator | cell-based PXR reporter | activation, % at 11.6 µM | 88% of 2,300 active | AID 434939, 2010; in the data active = activation above about 11%;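 note: human hepatoma DPX-2 cells expressing full-length human PXR; 0% = DMSO and 100% = reference agonist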
# Target sequence (O75469 whole entry, looked up): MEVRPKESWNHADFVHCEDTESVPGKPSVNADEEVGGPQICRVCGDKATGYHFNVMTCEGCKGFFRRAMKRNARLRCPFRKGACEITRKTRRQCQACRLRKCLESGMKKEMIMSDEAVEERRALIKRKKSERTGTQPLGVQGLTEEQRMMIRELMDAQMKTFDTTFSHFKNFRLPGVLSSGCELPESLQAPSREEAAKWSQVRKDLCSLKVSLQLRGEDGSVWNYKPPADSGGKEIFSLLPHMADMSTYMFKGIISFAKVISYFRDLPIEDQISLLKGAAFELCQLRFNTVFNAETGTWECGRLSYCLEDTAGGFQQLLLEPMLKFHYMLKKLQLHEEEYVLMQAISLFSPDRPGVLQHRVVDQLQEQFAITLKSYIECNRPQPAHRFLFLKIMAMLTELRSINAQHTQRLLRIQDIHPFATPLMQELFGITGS
# GAA30 FXN cntr: GAA30 FXN promoter activators, confirmation, counter-screen for GAA850 frataxin promoter activator project, cell-based, luminescence, HEK293, lucGAA30, triplicate | HEK293 lucGAA30 FXN promoter luciferase, 24 h; DMSO = 0%, 5 µM ipriflavone = 100% | 66% of 1,900 active | AID 588350, 2011 | shares compounds with GAA850 FXN act | activation, % at 6 µM;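 active = mean activation above the mean of solvent-only control wells plus 3 SD, cut at about 22% in these data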;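 note: counterscreen of GAA850 promoter hits where activity marks nonselective or luminescence artifacts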
# GAA850 confirm: FXN GAA850 promoter activators in reporter cells, confirmation, cell-based, luminescence, HEK293 lucGAA850, triplicate | 86% of 1,900 active | HEK293 lucGAA850 FXN promoter luciferase reporter, 24 h; 100% = activation by SAHA | AID 588351, 2011 | shares compounds with GAA850 FXN act | activation, % at 6 µM;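 active = mean activation above a set limit taken from the primary screen, cut at about 8% in these data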;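 note: 0% = DMSO wells and 100% = 10 µM SAHA wells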
# An asterisk follows results filed as active; . = not tested or not shown; ! = not confirmed by another sample. Compounds with a hit are over-represented: about 3.3% of the library has one in this group of screens.
SMILES,AHR activator,ABCB6 inh MLPCN,GAA850 FXN act,STAT3 activator,GAA30 FXN cntr,GAA850 confirm,others
O=C(COc1ccccc1)c1cn(Cc2ccccc2)c2ccccc12,84.2*,107.0,4.2,105.8,.,.,AHR act cf=66.2*;PXR counter=103.4*
CC1CCCC(C)N1/N=C/c1c[nH]c2ccc(Br)cc12 (stereo not drawn),88.9*,101.0,-2.2,106.9,.,.,AHR act cf=82.8*;PXR counter=59.7*
C=CCNC(=O)c1c(N)n(Cc2ccco2)c2nc3ccccc3nc12,25.6,110.0,9.6*,108.3,16.9,8.6*,
COc1ccc(/C=N/N=C(/N)N[N+](=O)[O-])c(OC)c1,17.1,107.0,9.7*,94.1,74.7*,26.5*,
Cc1cc(C)cc(N2C(=O)NC(=O)/C(=C\C=C\c3ccco3)C2=O)c1,1.2,99.0,8.9*,101.6,-48.8,-9.8,
CN(C)[C@@H]1C(=O)C(C(N)=O)=C(O)[C@@]2(O)C(=O)C3=C(O)c4c(O)ccc(Cl)c4[C@@](C)(O)C3C[C@@H]12 (stereo partly drawn),.,101.0,13.7*,102.3,5.5,0.6,
COc1ccc2oc3c(c2c1)NC(=O)CN=C3c1ccccc1,13.0,100.0,-0.4,93.5,.,.,
COC1CCC(OC2CC(C3(C)CCC4(CC(O)C(C)C(C(C)/C=C(\C)C(=O)C(C)CC(C)C(=O)O)O4)O3)OC3(OC(C4OC(O)(CO)C(C)CC4C)CC3C)C2C)OC1C (stereo not drawn),.,87.0,-5.6,.,.,.,
CN(C)C(=S)SSC(=S)N(C)C,-0.8,104.0,27.4*,108.8,-117.9,-33.7,
CN1CCC(c2c[nH]c3ccc(O)cc23)CC1,.,94.0,-0.6,.,.,.,
Cn1cccc1/C=C1\C(=O)NC(=O)N(Cc2ccccc2)C1=O,3.1,98.0,8.0*,.,-7.1,24.4*,
Clc1cccc(N2Cc3cc(-c4ccccc4)ccc3-n3nncc3C2)c1,.,99.0,.,.,.,.,
Cc1ccc(N2C(=O)NC(=O)/C(=C/C=C/c3ccco3)C2=O)cc1,3.7,96.0,5.0,103.4,.,.,
COc1ccc2c(c1)/C(=C/c1cnc[nH]1)C(=O)N2,248.3*,98.0,43.2*,.,116.1*,75.6*,AHR act cf=49.2*;PXR counter=14.9*
CC(C)=CCOc1c2occc2cc2ccc(=O)oc12,114.4*,100.0,1.6,92.3,.,.,AHR act cf=86.1*;PXR counter=77.9*
O=C1CN=C(c2ccc(Cl)cc2)c2oc3ccccc3c2N1,103.6*,96.0,2.6,.,.,.,AHR act cf=118.7*;PXR counter=31.3*
COc1ccc(/C=C2/C(=O)NC(=O)N(c3ccc(C)c(C)c3)C2=O)cc1CN1C(=O)c2ccccc2C1=O,4.8,97.0,0.7,86.9,.,.,
CCN(CC)C(=O)c1ccc(NC(=O)c2c(C)noc2C)cc1,-1.1,87.0,-1.4,.,.,.,
CC(C(=O)c1c[nH]c2ccccc12)N1CCOCC1 (stereo not drawn),11.6,103.0,1.9,.,.,.,
Cc1cccc(N2CCc3c2nc2ccccc2c3N)c1,82.9*,117.0,1.6,98.9,.,.,AHR act cf=85.7*;PXR counter=54.8*
N#CC1c2ccccc2-n2nncc2CN1S(=O)(=O)c1ccc(Cl)cc1 (stereo not drawn),.,104.0,0.4,.,.,.,
CCOc1cccc(=NC2CCCCC2)c2c(C)n(C)c(C)c12,18.6,113.0,-4.0,.,.,.,
CN(C)c1ccc(N=Cc2c(O)n(CCC3=CCCCC3)c(=O)[nH]c2=O)cc1,4.2,93.0,24.6*,103.7,2.2,6.5,
CCN1C(=O)C(=Cc2ccc(C)s2)C(=O)N(CC)C1=S,5.2,101.0,9.0*,104.2,79.4*,45.3*,
NC(=O)Nc1ccc(C(=O)OCC(=O)Nc2ccc(Cl)cc2C(=O)c2ccccc2)cc1,93.3*,99.0,4.8,97.9,.,.,AHR act cf=5.3;PXR counter=14.3*
SMILES,AHR activator,ABCB6 inh MLPCN,GAA850 FXN act,STAT3 activator,GAA30 FXN cntr,GAA850 confirm,others
Cc1ccnc(-n2c(C)nc3ccccc3c2=O)c1,13.2,97.0,2.2,98.1,.,.,
Cc1ccccc1-n1c(O)c(/C=C2/C(c3ccccc3)=Nc3ccccc32)c(=O)[nH]c1=O,32.7,89.0,3.3,127.4,.,.,
COc1ccc(CCNCc2ccc(Br)cc2)cc1OC,0.3,101.0,-1.0,.,.,.,
Cc1cccc(CCNCc2cc3cccc(C)c3[nH]c2=O)c1,.,94.0,-1.0,.,.,.,
C=C(C)CSc1nnc([C@@H](N)Cc2ccccc2)o1,-0.5,101.0,2.4,.,.,.,
S=P(NCCNP(=S)(N1CC1)N1CC1)(N1CC1)N1CC1,.,89.0,-3.1,.,.,.,
CC(C)c1ccc(N2C(=O)NC(=O)/C(=C/C=C/c3ccco3)C2=O)cc1,19.6,88.0,8.7*,100.9,2.5,20.0*,
CN(C)[C@@H]1C(=O)C(C(N)=O)=C(O)[C@@]2(O)C(=O)C3=C(O)c4c(O)cccc4[C@@](C)(O)C3[C@H](O)C12 (stereo partly drawn),-0.9,96.0,14.6*!,.,28.3*,9.1*,
CN1C(=O)c2ccccc2NC(=O)[C@]12O[C@@H]2c1ccccc1,2.8,102.0,13.1*,.,20.1,5.1,
O=c1cccc2n1CC1CC2CN(c2nc(N3CCCCC3)nc(N3CCCCC3)n2)C1 (stereo not drawn),2.4,97.0,11.1*,104.3,32.4*,12.3*,
COc1ccccc1-n1c(CNCC2CCCO2)nc2ccccc2c1=O (stereo not drawn),81.3*,97.0,2.4,101.2,.,.,AHR act cf=48.4*;PXR counter=37.5*
O=C(N/N=C/c1c(O)n(C2CCCCC2)c(=S)[nH]c1=O)c1ccccc1O,7.9,111.0,0.0,.,.,.,
CCC(=NC(C)c1ccccc1)c1c(O)[nH]c(=O)[nH]c1=O (stereo not drawn),1.3,83.0,8.5*,.,15.5,10.1*,
O=c1cccc2n1CC1CC2CN(Cc2c(Cl)cccc2Cl)C1 (stereo not drawn),-5.3,101.0,0.8,103.6,.,.,
COc1ccc(OC(=O)N(C)C[C@@H]2OCc3ccccc3-c3c(n(C)c4ccccc34)C(=O)N([C@H](C)CO)C[C@@H]2C)cc1,.,95.0,11.7*,.,17.8,9.1*,
COc1ccc(C(c2nnnn2C(C)(C)C)N2CCC3(CC2)C(=O)NCN3c2ccccc2)cc1 (stereo not drawn),.,99.0,.,.,.,.,
CC/C(=N\N1CCCCCC1)c1c(O)n(-c2ccccc2C)c(=O)[nH]c1=O,-3.0,96.0,-0.4,105.0,.,.,
COc1cc(C2(C#N)CCN(C)CC2)cc(OC)c1OC,.,104.0,1.1,.,.,.,

# Compound activity: PubChem BioAssay, several laboratories
